Data from ChEMBL document CHEMBL1148725, “2,2,2-Trichloro-N-({2-[2-(dimethylamino)ethyl]-1,3-dioxo-2,3-dihydro-1H-benzo[de]isoquinolin- 5-yl}carbamoyl)acetamide (UNBS3157), a novel nonhematotoxic naphthalimide derivative with potent antitumor activity” (J Med Chem, 2007).

Experiments:
[1] = Antiproliferative activity against U373MG cells after 72 hrs by MTT assay; format: functional, cell-based, Homo sapiens, U-373MG ATCC
Summary of the method: (§1)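 Cells cultured with each compound for three days; growth then read by the MTT colorimetric assay and reported as IC50 (µM).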

L1210 = test: Antitumor activity in L1210 cells xenografted B6D2F1 mouse at 80 mg/kg, ip relative to control; format: functional; details: route intraperitoneal
Summary of the method: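 Mice grafted with L1210 leukaemia cells on day 0, then dosed i.p. four times weekly on days 1-4 and 8-11. Five mice per group. Outcome is %T/C, the median survival of treated over control. Kruskal-Wallis test followed by Dunn comparisons against control.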

[2] = Toxicity in ip dosed B6D2F1 mouse; format: organism-based; details: in vivo
Summary of the method: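 Acute MTD was set by a single i.p. dose to groups of three healthy female B6D2F1 mice, at 2.5, 5, 10, 20, 40, 80 and 160 mg/kg. The MTD is the dose just below the lowest dose that killed at least one mouse.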

HCT-15 = test: Antiproliferative activity against HCT15 cells after 72 hrs by MTT assay; format: functional, cell-based, Homo sapiens; summary of the method: as §1
LoVo = test: Antiproliferative activity against LoVo cells after 72 hrs by MTT assay; format: functional, cell-based, Homo sapiens; summary of the method: as §1
[3] = Antiproliferative activity against Hs683 cells after 72 hrs by MTT assay; format: functional, cell-based, Homo sapiens, Hs 683; summary of the method: as §1
MCF7 = test: Antiproliferative activity against MCF7 cells after 72 hrs by MTT assay; format: functional, cell-based, Homo sapiens; details: Homo sapiens, MCF7, 72 h; summary of the method: as §1
A549 = test: Antiproliferative activity against A549 cells after 72 hrs by MTT assay; format: functional, cell-based, Homo sapiens; details: Homo sapiens, A549, 72 h; summary of the method: as §1

CCOC(=O)CCC(=O)Nc1cc2c3c(cccc3c1)C(=O)N(CCN(C)C)C2=O
IC50 ([1]; Homo sapiens, U373 MG, 72 h): > 10 µM | Activity (L1210): 156% | MTD [2]: > 80 mg/kg | IC50 (HCT-15; Homo sapiens, HCT-15, 72 h): > 10 µM | IC50 (LoVo; Homo sapiens, LoVo, 72 h): > 10 µM | IC50 ([3]; Homo sapiens, Hs 683, 72 h): > 10 µM | IC50 (MCF7): > 10 µM | IC50 (A549): > 10 µM

COc1cc(/C=N\c2cc3c4c(cccc4c2)C(=O)N(CCN(C)C)C3=O)cc(OC)c1OC
IC50 ([1]; Homo sapiens, U373 MG, 72 h): 6.4 µM | Activity (L1210): 107% | MTD [2]: > 80 mg/kg | IC50 (HCT-15; Homo sapiens, HCT-15, 72 h): > 10 µM | IC50 (LoVo; Homo sapiens, LoVo, 72 h): 5 µM | IC50 ([3]; Homo sapiens, Hs 683, 72 h): > 10 µM | IC50 (MCF7): > 10 µM | IC50 (A549): 6.7 µM

CN(C)CCN1C(=O)c2cccc3cc(NCc4ccc5c(c4)OCCO5)cc(c23)C1=O
IC50 ([1]; Homo sapiens, U373 MG, 72 h): 7.1 µM | Activity (L1210): 150% | MTD [2]: > 80 mg/kg | IC50 (HCT-15; Homo sapiens, HCT-15, 72 h): 6.7 µM | IC50 (LoVo; Homo sapiens, LoVo, 72 h): 4 µM | IC50 ([3]; Homo sapiens, Hs 683, 72 h): 5.5 µM | IC50 (MCF7): 8.9 µM | IC50 (A549): 9.7 µM

CN(C)CCN1C(=O)c2cccc3cc(NC(=S)Nc4ccc(OC(F)(F)F)cc4)cc(c23)C1=O
IC50 ([1]; Homo sapiens, U373 MG, 72 h): 3.6 µM | Activity (L1210): 171% | MTD [2]: 40 mg/kg | IC50 (HCT-15; Homo sapiens, HCT-15, 72 h): 5.9 µM | IC50 (LoVo; Homo sapiens, LoVo, 72 h): 4 µM | IC50 ([3]; Homo sapiens, Hs 683, 72 h): 6.4 µM | IC50 (MCF7): 4.8 µM | IC50 (A549): 4.3 µM

CN(C)CCN1C(=O)c2cccc3cc(NC(=O)Nc4ccc(C#N)cc4)cc(c23)C1=O
IC50 ([1]; Homo sapiens, U373 MG, 72 h): 0.9 µM | Activity (L1210): 207% | MTD [2]: > 80 mg/kg | IC50 (HCT-15; Homo sapiens, HCT-15, 72 h): 9.7 µM | IC50 (LoVo; Homo sapiens, LoVo, 72 h): 4.2 µM | IC50 ([3]; Homo sapiens, Hs 683, 72 h): 5 µM | IC50 (MCF7): 3.1 µM | IC50 (A549): 3.5 µM

CN(C)CCN1C(=O)c2cccc3cc(NCc4cc5c(cc4[N+](=O)[O-])OCO5)cc(c23)C1=O
Activity (L1210): 157% | MTD [2]: > 80 mg/kg | IC50 (HCT-15; hct-15): > 10 µM | IC50 (LoVo; lovo): 8.1 µM | IC50 ([3]; hs 683): > 10 µM

CN(C)CCN1C(=O)c2cccc3cc(NC(=O)Nc4ccc(Cl)cc4)cc(c23)C1=O
IC50 ([1]; Homo sapiens, U373 MG, 72 h): 3.6 µM | Activity (L1210): 161% | MTD [2]: 80 mg/kg | IC50 (HCT-15; Homo sapiens, HCT-15, 72 h): 3.1 µM | IC50 (LoVo; Homo sapiens, LoVo, 72 h): 2 µM | IC50 ([3]; Homo sapiens, Hs 683, 72 h): 2.8 µM | IC50 (MCF7): 2.4 µM | IC50 (A549): 1.9 µM

CN(C)CCN1C(=O)c2cccc3cc(NC(=S)NCc4ccc5c(c4)OCO5)cc(c23)C1=O
IC50 ([1]; Homo sapiens, U373 MG, 72 h): > 10 µM | MTD [2]: > 80 mg/kg | IC50 (HCT-15; Homo sapiens, HCT-15, 72 h): > 10 µM | IC50 (LoVo; Homo sapiens, LoVo, 72 h): > 10 µM | IC50 ([3]; Homo sapiens, Hs 683, 72 h): > 10 µM | IC50 (MCF7): > 10 µM | IC50 (A549): > 10 µM

CN(C)CCN1C(=O)c2cccc3cccc(c23)C1=O
IC50 ([1]; Homo sapiens, U373 MG, 72 h): 7.5 µM | Activity (L1210): 156% | MTD [2]: 40 mg/kg | IC50 (HCT-15; Homo sapiens, HCT-15, 72 h): 9.2 µM | IC50 (LoVo; Homo sapiens, LoVo, 72 h): 4.7 µM | IC50 ([3]; Homo sapiens, Hs 683, 72 h): 6.9 µM | IC50 (MCF7): 10 µM | IC50 (A549): 5.6 µM

CN(C)CCN1C(=O)c2cccc3cc(NC=O)cc(c23)C1=O
IC50 ([1]; Homo sapiens, U373 MG, 72 h): 4.4 µM | MTD [2]: > 80 mg/kg | IC50 (HCT-15; Homo sapiens, HCT-15, 72 h): 4.3 µM | IC50 (LoVo; Homo sapiens, LoVo, 72 h): 6.6 µM | IC50 ([3]; Homo sapiens, Hs 683, 72 h): 4.8 µM | IC50 (MCF7): 7.4 µM | IC50 (A549): 3.9 µM

CN(C)CCN1C(=O)c2cccc3cc(NCc4ccccc4O[C@H]4O[C@H](CO)[C@@H](O)[C@H](O)[C@H]4O)cc(c23)C1=O
Activity (L1210): 113% | MTD [2]: > 80 mg/kg

CN(C)CCN1C(=O)c2cccc3cc(NCc4cc5c(cc4[N+](=O)[O-])OCO5)cc(c23)C1=O.Cl
IC50 ([1]; Homo sapiens, U373 MG, 72 h): > 10 µM | Activity (L1210): 150% | MTD [2]: > 80 mg/kg | IC50 (HCT-15; Homo sapiens, HCT-15, 72 h): 8 µM | IC50 (LoVo; Homo sapiens, LoVo, 72 h): 5 µM | IC50 ([3]; Homo sapiens, Hs 683, 72 h): 7.6 µM | IC50 (MCF7): > 10 µM | IC50 (A549): > 10 µM

CN(C)CCN1C(=O)c2cccc3cc(NC(=O)CCCCl)cc(c23)C1=O
IC50 ([1]; Homo sapiens, U373 MG, 72 h): > 10 µM | Activity (L1210): 164% | MTD [2]: > 80 mg/kg | IC50 (HCT-15; Homo sapiens, HCT-15, 72 h): > 10 µM | IC50 (LoVo; Homo sapiens, LoVo, 72 h): 10 µM | IC50 ([3]; Homo sapiens, Hs 683, 72 h): > 10 µM | IC50 (MCF7): > 10 µM | IC50 (A549): > 10 µM

COc1cc(/C=N\c2cc3c4c(cccc4c2)C(=O)N(CCN(C)C)C3=O)ccc1O
IC50 ([1]; Homo sapiens, U373 MG, 72 h): > 10 µM | Activity (L1210): 164% | MTD [2]: > 80 mg/kg | IC50 (HCT-15; Homo sapiens, HCT-15, 72 h): > 10 µM | IC50 (LoVo; Homo sapiens, LoVo, 72 h): > 10 µM | IC50 ([3]; Homo sapiens, Hs 683, 72 h): > 10 µM | IC50 (MCF7): > 10 µM | IC50 (A549): > 10 µM

CN(C)CCN1C(=O)c2cccc3cc(NC(=S)Nc4ccc(Cl)cc4)cc(c23)C1=O
IC50 ([1]; Homo sapiens, U373 MG, 72 h): > 10 µM | Activity (L1210): 164% | MTD [2]: > 80 mg/kg | IC50 (HCT-15; Homo sapiens, HCT-15, 72 h): > 10 µM | IC50 (LoVo; Homo sapiens, LoVo, 72 h): 8.7 µM | IC50 ([3]; Homo sapiens, Hs 683, 72 h): > 10 µM | IC50 (MCF7): > 10 µM | IC50 (A549): > 10 µM

CN(C)CCN1C(=O)c2cccc3cc(/N=C\c4ccc(C#N)cc4)cc(c23)C1=O
IC50 ([1]; Homo sapiens, U373 MG, 72 h): 4.2 µM | Activity (L1210): 135% | MTD [2]: > 80 mg/kg | IC50 (HCT-15; Homo sapiens, HCT-15, 72 h): 9.9 µM | IC50 (LoVo; Homo sapiens, LoVo, 72 h): 4.1 µM | IC50 ([3]; Homo sapiens, Hs 683, 72 h): > 10 µM | IC50 (MCF7): 7.4 µM | IC50 (A549): 7.7 µM

CCOC(=O)c1ccc(NC(=O)Nc2cc3c4c(cccc4c2)C(=O)N(CCN(C)C)C3=O)cc1
IC50 ([1]; Homo sapiens, U373 MG, 72 h): 2.1 µM | Activity (L1210): 187% | MTD [2]: > 80 mg/kg | IC50 (HCT-15; Homo sapiens, HCT-15, 72 h): 7.4 µM | IC50 (LoVo; Homo sapiens, LoVo, 72 h): 1.5 µM | IC50 ([3]; Homo sapiens, Hs 683, 72 h): 2.1 µM | IC50 (MCF7): 3.1 µM | IC50 (A549): 1.6 µM

CN(C)CCN1C(=O)c2cccc3cc(NC(=O)Nc4ccc5c(c4)OCO5)cc(c23)C1=O
IC50 ([1]; Homo sapiens, U373 MG, 72 h): 1.4 µM | Activity (L1210): 187% | MTD [2]: > 80 mg/kg | IC50 (HCT-15; Homo sapiens, HCT-15, 72 h): 7.7 µM | IC50 (LoVo; Homo sapiens, LoVo, 72 h): 4.4 µM | IC50 ([3]; Homo sapiens, Hs 683, 72 h): 5.8 µM | IC50 (MCF7): 6.6 µM | IC50 (A549): 5.5 µM

CN(C)CCN1C(=O)c2cccc3cc(NC(=S)Nc4ccc(C#N)cc4)cc(c23)C1=O
IC50 ([1]; Homo sapiens, U373 MG, 72 h): 9.4 µM | MTD [2]: > 80 mg/kg | IC50 (HCT-15; Homo sapiens, HCT-15, 72 h): > 10 µM | IC50 (LoVo; Homo sapiens, LoVo, 72 h): > 10 µM | IC50 ([3]; Homo sapiens, Hs 683, 72 h): > 10 µM | IC50 (MCF7): > 10 µM | IC50 (A549): > 10 µM

CN(C)CCN1C(=O)c2cccc3cc(NCc4ccc5c(c4)OCO5)cc(c23)C1=O.Cl
IC50 ([1]; u-373mg atcc): 4 µM | Activity (L1210): 207% | MTD [2]: > 80 mg/kg | IC50 (HCT-15; Homo sapiens, HCT-15, 72 h): 4.5 µM | IC50 (LoVo; Homo sapiens, LoVo, 72 h): 3.7 µM | IC50 ([3]; hs 683): 4.5 µM | IC50 (MCF7): > 10 µM | IC50 (A549): > 10 µM
